{"data": "Experimental data gathered from unrelated publications", "note": "Each line is one published result; the experiments were not run side by side."}
{"Compound": "C[C@@H]1CC[C@@H]([C@](O)(CNCc2cccc3ccccc23)COCc2ccccc2)[C@H](OCc2ccccc2)C1", "tested on": "A2780", "assay": "cell growth or viability, MTT", "setting": "30 µM, 72 h", "measurement": "inhibition", "result": "90.7%"}
{"Compound": "C=CC(=O)NC1CCN(c2ncc3ncnc(Nc4ccc(Oc5ccc6c(c5)ncn6C)c(C)c4)c3n2)CC1", "tested on": "LS180", "assay": "cell growth or viability", "measurement": "EC50", "result": "5.48 µM"}
{"Compound": "CC(=O)Nc1ccc(Oc2ccc(C(=O)C(Cl)Cl)cc2[N+](=O)[O-])cc1Cl", "tested on": "NCI-H1650", "assay": "cell growth or viability, MTT", "setting": "2.5 µM", "measurement": "inhibition", "result": "77.8%"}
{"Compound": "C[C@@H]1CC[C@@H]([C@](C)(O)CNCc2cccc3ccccc23)[C@H](OCc2ccccc2)C1", "tested on": "A2780", "assay": "cell growth or viability, MTT", "setting": "30 µM, 72 h", "measurement": "inhibition", "result": "94.2%"}
{"Compound": "Cc1[nH]c(C(=O)Nc2ccc(C(=O)NCC(=O)O)cc2N2CC[C@H](NC(=O)OC(C)(C)C)C2)c(Cl)c1Cl", "tested on": "Klebsiella pneumoniae", "assay": "microbial growth, broth dilution", "test system": "ATCC700603", "measurement": "MIC", "result": "> 32 µg/mL"}
{"Compound": "COc1cccc2c1C(=O)c1c(O)c3c(c(O)c1C2=O)C[C@@](O)(C(=O)CO)C[C@@H]3O[C@H]1C[C@H](N)[C@H](O)[C@H](C)O1", "tested on": "Caco-2", "assay": "cell growth or viability, MTT", "setting": "12.5 µg/mL, 48 h, serum-free", "measurement": "viability", "result": "40.5%"}
{"Compound": "Cl.O=C(O)CNC(=O)c1ccc(NC(=O)c2cc(Br)c(Br)[nH]2)c(N2CCNCC2)c1", "tested on": "Klebsiella pneumoniae", "assay": "microbial growth, broth dilution", "test system": "ATCC700603", "measurement": "MIC", "result": "> 32 µg/mL"}
{"Compound": "COc1ccc(CNC[C@](O)(COCc2ccc(F)cc2)[C@@H]2CC[C@@H](C)C[C@H]2OCc2ccc(F)cc2)cc1", "tested on": "A2780", "assay": "cell growth or viability, MTT", "setting": "10 µM, 72 h", "measurement": "inhibition", "result": "93.8%"}
{"Compound": "Cc1[nH]c(C(=O)Nc2ccc(C(=O)NCC(=O)O)cc2N2CCN(C(=O)OC(C)(C)C)CC2)c(Cl)c1Cl", "tested on": "Klebsiella pneumoniae", "assay": "microbial growth, broth dilution", "test system": "ATCC700603", "measurement": "MIC", "result": "> 32 µg/mL"}
{"Compound": "CN[C@H](CC(C)C)C(=O)N[C@H]1C(=O)N[C@@H](CC(N)=O)C(=O)N[C@H]2C(=O)N[C@H]3C(=O)N[C@H](C(=O)N[C@H](C(=O)O)c4cc(O)cc(O)c4-c4cc3ccc4O)[C@H](O)c3ccc(c(Cl)c3)Oc3cc2cc(c3O[C@@H]2O[C@H](CO)[C@@H](O)[C@H](O)[C@H]2O[C@H]2C[C@](C)(N)[C@H](O)[C@H](C)O2)Oc2ccc(cc2Cl)[C@H]1O", "tested on": "Streptococcus pneumoniae", "assay": "microbial growth", "test system": "ATCC49619", "measurement": "MIC", "result": "0.25 µM"}
